# An excerpt weighted towards active compounds, which were near 4.8% of everything screened.
# NALP3 yeast inh – NALP3 inhibition in yeast; inhibition, % at 10 µM; hit rate 0.39% among 330,000; AID 2825; Yeast reconstituted NLRP3/ASC/caspase-1, beta-gal luminescence, 24 h;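 active = inhibition of 50% or more; inactive = inhibition below 50%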;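 also: plate controls were induced DMSO wells for no effect and uninduced yeast grown without galactose for full effect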
# Calb FLC – C. albicans growth modulation with fluconazole | C. albicans CaCi-2 + fluconazole, Alamar Blue growth, 48 h | AID 1979 | growth inhibition, % (concentration not given with the values) | hit rate 0.57% among 300,000;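 active = growth inhibition above about 58% in most replicates, limit read from the data, passing the limit was not always enough; inconclusive = exactly half the replicates above a set limit; inactive = most replicates below a set limit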;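 also: all wells also contain fluconazole at 8 µg/ml as a sub-toxic cotreatment; 0% = median of DMSO wells and 100% = median of geldanamycin control wells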
# ATG4B inh – blocks human ATG4B protease cleavage of LC3 substrate; ATG4B cleavage of LC3-PLA2, NBD-HPC fluorescence, 1 h; inhibition, % at 8.33 µM; hit rate 0.51% among 340,000; in the data active = inhibition above about 40%
# NALP1 inh – NALP1 inhibition. S. cerevisiae NALP1/ASC/caspase-1 growth, X-gal OD620, 72 h. inhibition, % at 10 µM. hit rate 0.61% among 280,000. AID 2071; in the data active = inhibition mostly above about 24%, no sharp cut-off; inactive = mostly below about 32%
# ALR H2O2 inh – blocks human ALR sulfhydryl oxidase activity | purified ALR, DTT oxidation, H2O2 HRP-luminol luminescence | inhibition, % (test concentration not listed) | hit rate 3.8% among 290,000 | AID 485317;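 active = mean replicate inhibition above about 79%, with every replicate also reaching it, limit read from the data; inconclusive = only one of the two criteria met; inactive = mean below limit and not every replicate reaching it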
# Target sequence (P55789 whole entry, looked up): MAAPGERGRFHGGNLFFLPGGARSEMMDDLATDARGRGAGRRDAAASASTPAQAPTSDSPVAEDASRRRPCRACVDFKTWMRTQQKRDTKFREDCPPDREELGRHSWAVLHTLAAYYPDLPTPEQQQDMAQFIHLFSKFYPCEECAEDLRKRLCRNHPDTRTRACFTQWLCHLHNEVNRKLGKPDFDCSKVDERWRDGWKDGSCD
# UCH37 inh – inhibitors of human deubiquitinating enzyme UCH37. Q9Y5K5. purified proteasome/UCH37, Ub-AMC cleavage fluorescence. inhibition, % (concentration not given with the values). hit rate 0.33% among 330,000. AID 588478;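 active = mean inhibition over replicate wells above about 20%, limit read from the data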;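 also: 0% = compound-free wells with enzyme and 100% = wells lacking proteasome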
#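 Material: human UCH37 enzyme supplied as purified proteasome complex. Measure: % inhibition of Ub-AMC cleavage fluorescence. Medium: pH 7.4 Tris-HCl (50 mM) with ovalbumin, ATP-MgCl2, DTT. Times: 30 min preincubation with enzyme, 25 min cleavage at room temperature. Detection: AMC fluorescence intensity at 355/460 nm.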
# The depositor's hits bear a star; ? = inconclusive; · = no result given.
SMILES,NALP3 yeast inh,Calb FLC,ATG4B inh,NALP1 inh,ALR H2O2 inh,UCH37 inh
CN1CCN(/N=C/c2nc(-c3cccc([N+](=O)[O-])c3)n3ccccc23)CC1,2,6,-4,-4,99*,·
COc1cc(OC)c(OC)cc1/C=N/Nc1nc2ccccc2[nH]1,12,-7,-9,-3,4,·
O=[N+]([O-])c1cc(CN2CCN(c3ccccc3)CC2)c(O)c2ncccc12,15,100*,2,-10,-18,11
O=C(Nc1cccc(-c2ccc(N3CCCCC3)nn2)c1)C(F)(F)F,17,0,-8,26,92*,0
C=CCn1c(SCC(=O)Nc2nc(C)cs2)nnc1C(CO)NC(=O)c1ccccc1 (stereo not given),3,11,2,-3,85*,1
CC(CC(=O)NC1CCCCC1)=NNC(=O)COc1ccc(C)cc1Br,·,·,·,·,·,-1
COc1ccc2cc3cc(C(=O)N4CCCC(C)C4)oc3nc2c1 (stereo not given),15,-3,28,7,-2,-76
CC1=C(C(=O)Nc2cc(-c3cccc(F)c3)[nH]n2)C2(CCCCC2)OC1=O,10,36,-10,8,86*,5
CC(Cc1ccccc1)=NNC(=O)CCCC(=O)NN=C(C)Cc1ccccc1,·,·,·,·,·,3
NC(=NS(=O)(=O)c1ccccc1)c1cccc([N+](=O)[O-])c1,·,·,·,·,·,2
Cc1nnc(N2CCN(Cc3ccccc3)CC2)[nH]c1=O,19,-5,-2,14,99*,3
CCOC(=O)CSc1nc2sc3c(c2c(=O)n1-c1ccc(C)cc1)CCN(C)C3,9,2,0,7,99*,-94
CC1=CC(=NOC(=O)/C=C/c2ccccc2)C(C)=CC1=O,·,·,·,·,·,3
COC(=O)CSc1ccccc1C(=O)OC,13,-5,8,-4,-4,-5
Cc1ccc(NCCC(=O)c2cccs2)cc1C,25,2,-3,4,99*,-1
Cc1ccc2c(C)c(C(=O)Nc3ccc(S(=O)(=O)Nc4onc(C)c4C)cc3)oc2c1,-2,2,-21,12,97*,4
COc1cccc(CNc2ccc(N3CCCCC3)cc2)c1OC,21,·,15,11,96*,1
O=C(NN=Cc1ccc([N+](=O)[O-])s1)C(O)c1ccccc1 (stereo not given),·,·,·,·,·,11
CC1(C)CC(=O)C=C(Nc2ccc([N+](=O)[O-])cc2)C1,14,78*,1,13,-6,12
COc1ccc(C=NNS(=O)(=O)c2ccccc2)cc1OS(=O)(=O)c1ccccc1,·,·,·,·,·,9
O=C(CSc1nc2[nH]c(=O)cc(O)c2s1)Nc1cc(Cl)cc(Cl)c1,16,-4,-9,13,99*,4
COc1ccc(OCc2cc(C(=O)N3CCN(CC4CC4)CC3)no2)c(Cl)c1,18,-6,-3,28*,-26,2
Cc1cc(C=Nn2cnnc2)c(O)c([N+](=O)[O-])c1,·,·,·,·,·,13
O=C(c1cccc(S(=O)(=O)N2CCc3ccccc3C2)c1)N1CCN(c2ccc(O)cc2)CC1,-2,-29,-6,18,95*,0
Cc1ccc(NC(=O)CCC(=O)NN=C/C=C/c2ccccc2)cc1,·,·,·,·,·,3
SMILES,NALP3 yeast inh,Calb FLC,ATG4B inh,NALP1 inh,ALR H2O2 inh,UCH37 inh
Oc1ccc(N=Cc2ccc(O)c(O)c2)cc1,24,31,-14,-19,99*,10
COc1ccc(/C=C2/C(=N)N3N=C(CC(=O)N4CCCC4)SC3=NC2=O)cc1,12,2,25,9,14,16
Cc1ccc(NC2(C#N)CCCC2)cc1,·,·,-1,·,·,1
O=C(Oc1ccccc1C(=O)Nc1ccccc1)c1ccc(Br)c([N+](=O)[O-])c1,47,-6,10,30,97*,2
O=C(N/N=C/c1cc(Cl)ccc1O)c1ccc(Br)cc1,·,·,5,46*,-7,·
Cc1cccc(-c2nc(CS(=O)CC(=O)NCC3CCCO3)c(C)o2)c1 (stereo not given),14,-7,-12,25,·,6
Cc1cc(C)n2nc(SCC(=O)Nc3ccc(O)cc3)nc2n1,18,?,2,-8,99*,1
CCOCCCNC(=O)CSCc1nc(-c2ccc(SC)cc2)oc1C,10,17,-12,1,·,-3
CC1=NNC(=O)C1CCC(=O)NN=Cc1ccc(C)cc1 (stereo not given),·,·,·,·,·,4
Cc1ccc(-n2nnnc2C(Cl)c2nnnn2-c2ccc(C)cc2)cc1,·,96*,-19,60,·,7

# From PubChem BioAssay
